Measurements taken from PubChem BioAssay.
The source made the active and inactive calls.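 Rule for the calls, unless noted: active = viability at or under a set limit in both replicates, limit being median viability minus 3 SD (cut at about 48% in these data, passing the limit was not always enough); inconclusive = at or under the limit in just one replicate; inactive = at or above the limit in both replicates.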

Columns and labels:
[1] = reducers of endogenous Her2 protein level, primary screen, SKBR3 breast tumor cells, AlphaScreen, ATP viability (AID 461;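 active = Her2 level under about 52% in both replicate screens, with viability over 70% of control, limit read from the data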;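 for Her2 level: lower value means less Her2 protein in the cells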;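 for viability: percent of carrier control wells set as 100% viability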); conditions: 18-24 h, measured here: SKBR3 viability, ATP luminescence, at 10 µM
[2] = molecular target: Receptor tyrosine-protein kinase erbB-2 (Homo sapiens) (UniProt P04626); assay: as above; conditions: 18-24 h, at 10 µM, stronger effect = lower value
[3] = SK-BR-3 cell growth inhibitors, pilot screen, 24 h, human (AID 572;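 active = viability at or below 10% of carrier control in both of two separate runs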;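 note: compound exposure lasted between 18 and 24 h rather than exactly 24 h; 100% = carrier-treated control wells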); conditions: SK-BR-3 viability, CellTiter-Glo luminescence, at 10 µM, stronger effect = lower value
[4] = HUVEC growth inhibition – cell-based, human, primary screen (AID 575;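 active = viability at or below 30% in both replicate assays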;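 note: 100% = median of untreated cell wells with 0.1% DMSO on each plate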); conditions: HUVEC proliferation, CellTiter-Glo luminescence, 72 h; at 10 µM; stronger effect = lower value
How it was run: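 Test system: HUVEC primary cells. Quantity: 1250 endothelial cells in each well. Dosing: single-point 10 µM, DMSO 0.1% final. Incubation: 72 h treatment at 37 °C. Measured by: CTG luminescence. Control set: DMSO cell controls and MePR drug controls. Plate: collagen-coated 384-well format.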

[5] = growth inhibitors of H69AR lung tumor, primary screen, human, duplicate replicates (AID 580); conditions: H69AR lung tumor cells viability, ATP luminescence, 72 h; at 10 µM; stronger effect = lower value;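 note: 100% = mean luminescence of untreated wells and 0% = no signal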
[6] = reversal of MRP1-mediated doxorubicin resistance, pilot screen, H69AR cells, doxorubicin co-treatment (AID 601;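 active = viability loss from added drug above about 55%, and viability with drug at most 40%, in both replicates, limit read from the data, passing the limit was not always enough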); conditions: CellTiter-Glo, 72 h, at 10 µM; for differential viability (reversal): stronger effect = higher value
[7] = 384-well plate pilot, post-Golgi transport modulator project, inhibition of yeast transport mutant growth (AID 636; in the data active = inhibition above about 31%); conditions: absorbance 615 nm, about 18 h, stronger effect = higher value
[8] = growth suppression of yeast trafficking mutant, preliminary HTS, modulators of trafficking downstream of Golgi apparatus project, 1536-format plate, OD 615 nm (AID 637; in the data active = inhibition above about 30%); conditions: yeast transport mutant growth, absorbance 615 nm, 18 h; stronger effect = higher value
[9] = H69AR cells + 2 uM doxorubicin, measured here: viability with 2 uM doxorubicin, stronger effect = lower value
[10] = H69AR cells, compound alone cytotoxicity

Sequence of Receptor tyrosine-protein kinase erbB-2 (Homo sapiens) (P04626 whole entry, looked up): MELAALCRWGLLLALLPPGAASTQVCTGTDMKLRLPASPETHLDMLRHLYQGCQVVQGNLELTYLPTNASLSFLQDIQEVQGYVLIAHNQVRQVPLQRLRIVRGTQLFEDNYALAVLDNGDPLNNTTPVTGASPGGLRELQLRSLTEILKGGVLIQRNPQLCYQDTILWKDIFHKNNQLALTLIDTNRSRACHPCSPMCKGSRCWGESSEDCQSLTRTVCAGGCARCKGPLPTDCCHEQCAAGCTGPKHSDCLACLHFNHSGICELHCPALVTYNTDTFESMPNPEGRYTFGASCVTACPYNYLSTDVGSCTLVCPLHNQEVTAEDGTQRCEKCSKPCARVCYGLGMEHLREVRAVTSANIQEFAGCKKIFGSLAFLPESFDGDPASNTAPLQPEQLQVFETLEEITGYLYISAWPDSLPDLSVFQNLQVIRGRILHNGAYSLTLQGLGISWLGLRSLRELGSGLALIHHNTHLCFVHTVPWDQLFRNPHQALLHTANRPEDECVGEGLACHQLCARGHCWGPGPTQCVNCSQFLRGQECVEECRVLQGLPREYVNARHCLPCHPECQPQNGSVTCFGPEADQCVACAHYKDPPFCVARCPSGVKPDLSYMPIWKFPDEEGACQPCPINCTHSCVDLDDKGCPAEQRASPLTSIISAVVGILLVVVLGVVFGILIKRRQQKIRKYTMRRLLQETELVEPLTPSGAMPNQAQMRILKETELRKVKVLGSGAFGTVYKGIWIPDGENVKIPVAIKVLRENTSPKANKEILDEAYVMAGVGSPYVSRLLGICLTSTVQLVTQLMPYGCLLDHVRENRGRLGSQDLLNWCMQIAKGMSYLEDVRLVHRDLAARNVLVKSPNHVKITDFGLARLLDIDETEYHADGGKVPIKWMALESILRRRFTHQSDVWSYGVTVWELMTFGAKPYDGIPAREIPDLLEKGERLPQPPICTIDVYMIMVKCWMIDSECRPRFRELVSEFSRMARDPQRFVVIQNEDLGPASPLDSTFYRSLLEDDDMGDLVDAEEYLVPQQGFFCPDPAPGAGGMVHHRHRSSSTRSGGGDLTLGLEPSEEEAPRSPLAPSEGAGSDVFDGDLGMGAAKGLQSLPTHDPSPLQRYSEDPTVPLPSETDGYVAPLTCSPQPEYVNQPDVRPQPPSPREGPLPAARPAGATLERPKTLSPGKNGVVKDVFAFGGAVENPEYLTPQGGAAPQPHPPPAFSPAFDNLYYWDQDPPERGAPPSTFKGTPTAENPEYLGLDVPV

Row | SMILES | viability [1] [%] | Her2 level [2] | viability [3] | viability [4] | viability [5] | differential viability (reversal) ([6]; H69AR cells + 2 uM doxorubicin) | viability [6, 9] [%] | viability [6, 10] [%] | inhibition [7] | inhibition [8]
1 | Cc1noc(C)c1COc1cccc(C(=O)Nc2ccc(C#N)cc2)c1 | 96 | 90% (inactive) | 96% (inactive) | 68% (inactive) | 68.9% (inactive) | -10.6% (inactive) | 79.6 | 68.9 | -2.99% (inactive) | -6.67% (inactive)
2 | COc1ccc(C2=NOC(C(=O)NCCCN3CCOCC3)C2)cc1 (stereo not given) | 109 | 100% (inactive) | 109% (inactive) | 116% (inactive) | 87.3% (inactive) | 1.06% (inactive) | 86.2 | 87.3 | -6.71% (inactive) | 9.34% (inactive)
3 | CCCc1c(O)nc(SCC(=O)NCCc2ccc(OC)c(OC)c2)[nH]c1=O | 95 | 93.5% (inactive) | 95% (inactive) | 84.6% (inactive) | 104% (inactive) | -0.29% (inactive) | 104 | 104 | -4.53% (inactive) | -2.26% (inactive)
4 | CCNC(=O)c1ccc(NS(=O)(=O)c2ccccc2)cc1 | 124 | 91% (inactive) | 124% (inactive) | 86.1% (inactive) | 90.5% (inactive) | -1.69% (inactive) | 92.2 | 90.5 | 0% (inactive) | 4.1% (inactive)
5 | O=c1[nH]c(SCc2ccccc2Cl)nc2c1CCCC2 | 100 | 75.5% (inactive) | 100% (inactive) | 65.4% (inactive) | 89.5% (inactive) | -3.21% (inactive) | 92.7 | 89.5 | -5.13% (inactive) | 0.17% (inactive)
6 | O=C(Nc1ccc(S(=O)(=O)NC2CCCC2)cc1)c1cnccn1 | 92 | 82.5% (inactive) | 92% (inactive) | 104% (inactive) | 93.7% (inactive) | 2.56% (inactive) | 91.2 | 93.7 | -2.5% (inactive) | -4% (inactive)
7 | COC(C)(C)c1cc(C(C)(C)C)nc(N)n1 | 107 | 109% (inactive) | 107% (inactive) | 86.2% (inactive) | 89.9% (inactive) | -1.34% (inactive) | 91.2 | 89.9 | -2.08% (inactive) | -4.75% (inactive)
8 | CCOc1cc(C(=O)N2CCN(c3ccccc3)CC2)cc(OCC)c1OCC | 98.5 | 97% (inactive) | 98.5% (inactive) | 90.1% (inactive) | 97.2% (inactive) | 3.12% (inactive) | 94 | 97.2 | -4.93% (inactive) | -5.32% (inactive)
9 | CCn1cc(C(=O)N2CCCC2)c(=O)c2cc(S(=O)(=O)N3CCOCC3)ccc21 | 116 | 99% (inactive) | 116% (inactive) | 92.2% (inactive) | 99.5% (inactive) | 1.21% (inactive) | 98.3 | 99.5 | -5.92% (inactive) | -6.51% (inactive)
10 | CC1CCN(S(=O)(=O)c2ccc3[nH]c(=O)cc(C(=O)O)c3c2)CC1 | 98 | 114% (inactive) | 98% (inactive) | 106% (inactive) | 105% (inactive) | 17.1% (inactive) | 88.3 | 105 | -4.16% (inactive) | -4.1% (inactive)
11 | CCc1nnc2sc(-c3cc(-c4ccccc4)nc4ccccc34)nn12 | 71 | 65% (inactive) | 71% (inactive) | 75.5% (inactive) | 86.9% (inactive) | -0.185% (inactive) | 87.1 | 86.9 | -1.82% (inactive) | 1% (inactive)
12 | C=CCn1c(SCC(=O)O)nnc1-c1cccc(Cl)c1 | 116 | 107% (inactive) | 116% (inactive) | 103% (inactive) | 109% (inactive) | 12.6% (inactive) | 96.3 | 109 | -5.19% (inactive) | -3.67% (inactive)
13 | CCOC(=O)N1CCC(N2C(=O)c3ccccc3C2Nc2ccc3c(C)cc(=O)oc3c2)CC1 (stereo not given) | 76 | 105% (inactive) | 76% (inactive) | 115% (inactive) | 83.4% (inactive) | 13.9% (inactive) | 69.5 | 83.4 | -1.79% (inactive) | -2.67% (inactive)
14 | O=C(CSc1nnc2ncccn12)N1CCCCCC1 | 102 | 85% (inactive) | 102% (inactive) | 103% (inactive) | 107% (inactive) | 15.6% (inactive) | 91.3 | 107 | -3.84% (inactive) | -7.3% (inactive)
15 | Cc1cccc(N2CCN(S(=O)(=O)c3ccc4c(c3)CCC(=O)N4)CC2C)c1 (stereo not given) | 110 | 95% (inactive) | 110% (inactive) | 84.7% (inactive) | 73.6% (inactive) | -10.3% (inactive) | 83.9 | 73.6 | -5.13% (inactive) | -2.18% (inactive)
16 | COc1ccccc1OCC(=O)NCC1CCCCC1 | 94.5 | 114% (inactive) | 94.5% (inactive) | 93.2% (inactive) | 109% (inactive) | 23.4% (inactive) | 85.2 | 109 | -3.29% (inactive) | -9.33% (inactive)
17 | O=c1[nH]cnc2c1nc(SCc1ccccc1)n2C1OC(CO)C(O)C1O (stereo not given) | 94.5 | 88% (inactive) | 94.5% (inactive) | 92.4% (inactive) | 101% (inactive) | 8.52% (inactive) | 92.2 | 101 | -5.54% (inactive) | 4.6% (inactive)
18 | O=C(COC(=O)C1CCN(S(=O)(=O)c2cccs2)CC1)c1cc2ccccc2o1 | 104 | 83% (inactive) | 104% (inactive) | 91.9% (inactive) | 96.2% (inactive) | 2.38% (inactive) | 93.8 | 96.2 | -2.19% (inactive) | -0.63% (inactive)
19 | O=C(Nn1cnnc1)c1cc2c(s1)CCCC2 | 100 | 95.5% (inactive) | 100% (inactive) | 80% (inactive) | 102% (inactive) | -2.61% (inactive) | 104 | 102 | -3.42% (inactive) | -4% (inactive)
20 | O=C(CCN1C(=O)C2C3C=CC(C3)C2C1=O)NCCc1ccccc1Cl (stereo not given) | 95 | 68.5% (inactive) | 95% (inactive) | 94.2% (inactive) | 95.2% (inactive) | 10.5% (inactive) | 84.7 | 95.2 | -6.49% (inactive) | -5.08% (inactive)
21 | Cc1cc(NC(=O)CCC(=O)N(CC(=O)NC2CCCC2)Cc2ccc(F)cc2)no1 | 101 | 94% (inactive) | 101% (inactive) | 88.9% (inactive) | 95.6% (inactive) | 12.9% (inactive) | 82.7 | 95.6 | -5.87% (inactive) | -5.08% (inactive)
22 | CCC(=O)N1CCN(CCN=CC2=C(O)CC(C)(C)CC2=O)CC1 | 90.5 | 93.5% (inactive) | 90.5% (inactive) | 79.6% (inactive) | 107% (inactive) | 11.3% (inactive) | 95.2 | 107 | -1.6% (inactive) | -6.77% (inactive)
23 | CCn1c(SCC(=O)Nc2nc(C)cs2)nnc1-c1ccco1 | 106 | 87.5% (inactive) | 106% (inactive) | 110% (inactive) | 92% (inactive) | 4.38% (inactive) | 87.7 | 92 | -3.33% (inactive) | -2% (inactive)
24 | NS(=O)(=O)c1ccc(NCc2c(F)cccc2Cl)cc1 | 100 | 95.5% (inactive) | 100% (inactive) | 102% (inactive) | 82.9% (inactive) | 6.38% (inactive) | 76.5 | 82.9 | -3.82% (inactive) | 7.54% (inactive)
25 | CCCCc1cc(=O)oc2cc(C)cc(OC(C)C(=O)O)c12 (stereo not given) | 116 | 115% (inactive) | 116% (inactive) | 109% (inactive) | 104% (inactive) | 8.19% (inactive) | 95.8 | 104 | -2.3% (inactive) | -7.17% (inactive)
26 | COc1ccc(OC)c(C2C(C#N)=C(N)Oc3cc(C)[nH]c(=O)c32)c1 (stereo not given) | 92 | 84.5% (inactive) | 92% (inactive) | 83.8% (inactive) | 99.5% (inactive) | 0.505% (inactive) | 99 | 99.5 | -3.87% (inactive) | 0.49% (inactive)
27 | COc1ccc(-c2ccc(Nc3ccc(S(=O)(=O)N4CCCC4)cc3)nn2)cc1OC | 77.5 | 70.5% (inactive) | 77.5% (inactive) | 61.6% (inactive) | 53.6% (inactive) | -2.87% (inactive) | 56.5 | 53.6 | -6.8% (inactive) | -1.97% (inactive)
28 | CCOC(=O)C1CCCN(C(=O)c2cc3c(C)nc4ccccc4c3o2)C1 (stereo not given) | 86 | 99% (inactive) | 86% (inactive) | 71.7% (inactive) | 74.7% (inactive) | 38.5% (inactive) | 36.2 | 74.7 | -1.87% (inactive) | 16.7% (inactive)
29 | CCCn1nc(NS(=O)(=O)c2ccccc2)c2cc3ccccc3nc21 | 91.5 | 94.5% (inactive) | 91.5% (inactive) | 76.5% (inactive) | 120% (inactive) | 25% (inactive) | 94.9 | 120 | -1.84% (inactive) | 5.45% (inactive)
